For three compounds, Activity and IC50 results are on record in ChEMBL document CHEMBL1147025, “Synthesis of fluorescently tagged isoprenoid bisphosphonates that inhibit protein geranylgeranylation” (Bioorg Med Chem, 2007).

Holding throughout (conditions): Homo sapiens
Experiment [1] relates to K562. Put plainly: Inhibition of Ras farnesylation in K562 cells by Western blot analysis after 24 hrs. It is filed as functional, cell-based. The essentials: (§1)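 K562 cells (5 × 10^6 per 5 mL; RPMI-1640, 10% heat-inactivated FBS, 37 °C, 5% CO2) treated 24 h with bisphosphonates diluted in water. Untreated cells served as negative control and 10 µM lovastatin as positive prenylation control. Western blotting used pan-Ras antibody (farnesylation), Rab6 antibody (GGPTase II), and an antibody recognising only unmodified Rap1a (GGPTase I).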

For experiment [2], the system named is K562. Kind of experiment: Inhibition of GGPTase1 in K562 cells assessed as Rap1a geranylgeranylation after 24 hrs. It is filed as cell-based. A digest of the protocol: as §1
The subject of experiment [3] is K562. Put plainly: Inhibition of GGPTase2 in K562 cells assessed as Rab6 geranylgeranylation after 24 hrs. The class given is cell-based. A digest of the protocol:
as §1

In experiment [4] the test system is K562. Put plainly: Inhibition of DNA synthesis in K562 cells assessed as [3H]thymidine incorporation after 24 hrs. The class given is functional, cell-based. A digest of the protocol:
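K562 cells grown at 37 °C, 5% CO2 in RPMI-1640 with 10% heat-inactivated FBS. Cells at 2 × 10^5 per 200 µL exposed to bisphosphonates (diluted in water) for 24 h, pulsed with [3H]thymidine (0.04 µCi/well) for the last 2 h. Incorporation into DNA measured by liquid scintillation counting; IC50 for 24 h exposure.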

The source made the active and inactive calls. The rule behind the calls is not given here.

For `CC(C)=CCC/C(C)=C/CC(C/C=C(\C)CNc1ccccc1C(=O)O)(P(=O)(O)O)P(=O)(O)O`, the outcome in experiment [1] was inactive. Moreover, the result in experiment [2] and in experiment [3] was Active. The half-inhibitory concentration (IC50) in experiment [4] is more than 100 µM.
As for `CC(C)=CCC/C(C)=C/CC(C/C=C(\C)CC/C=C(\C)CNc1ccccc1C(=O)O)(P(=O)(O)O)P(=O)(O)O`, the result in experiment [1] was inactive. The result in experiment [2] and in experiment [3] was Active. Moreover, the IC50 in experiment [4] is more than 100 µM.
With `C/C(=C\CC(P(=O)(O)O)P(=O)(O)O)CC/C=C(\C)CNc1ccccc1C(=O)O`, the outcome in experiment [1], in experiment [2] and in experiment [3] was inactive. For the same compound, the IC50 in experiment [4] was more than 100 µM.

For orientation: IC50 means the point on the concentration scale where inhibition reaches its midpoint.
